Active and inactive are the calls of the source. No cut-off for these calls is given here.
Experiments:
[1] = biological target: Calcium/calmodulin-dependent protein kinase type 1 (Homo sapiens) (UniProt Q14012); experiment: Inhibition of recombinant human N-terminal GST-tagged CAMK1alpha (2 to 369 residues) expressed in Escherichia coli assessed as remaining activity at 1 uM using YLRRRLSDSNF as substrate incubated for 30 mins in presence of [gamma-33P]ATP by filter binding method relative to control
Procedure, shortened: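 Run robotically for 30 min at 21 °C under linear conditions. Compound at 1 or 10 µM. Percentage activity remaining versus control without compound, triplicate mean ± S.D.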

[2] = biological target: Ephrin type-B receptor 3 (Homo sapiens) (UniProt P54753); experiment: Inhibition of recombinant human N-terminal His6-tagged EPHB3 (561 to 998 residues) expressed in Escherichia coli assessed as remaining activity at 1 uM using Poly(Glu, Tyr) as substrate incubated for 30 mins in presence of [gamma-33P]ATP by filter binding method relative to control
Procedure, shortened: (§1)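 Panel assays were run for 30 min at 21 °C, within the linear range for time and enzyme. […] Results are percent activity remaining relative to compound-free control, averaged from triplicate ± S.D.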

[3] = biological target: Inhibitor of nuclear factor kappa-B kinase subunit beta (Homo sapiens) (UniProt O14920); experiment: Inhibition of recombinant human N-terminal His6-tagged IKKbeta (1 to 736 residues) expressed in baculovirus infected Sf21 cells assessed as remaining activity at 1 uM using LDDRHDSGLDSMKDEEY as substrate incubated for 30 mins in presence of [gamma-33P]ATP by filter binding method relative to control
Procedure, shortened: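 Profiling-centre panel assay performed robotically at 21 °C for 30 min, linear with time and enzyme. […] Values are percent of compound-free control activity, the mean of triplicates ± S.D.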

[4] = biological target: MAP kinase-interacting serine/threonine-protein kinase 2 (Homo sapiens) (UniProt Q9HBH9); experiment: Inhibition of recombinant human N-terminal GST/C-terminal His6-tagged MNK2alpha (2 to 465 residues) expressed in Escherichia coli assessed as remaining activity at 1 uM using eIF4E as substrate incubated for 30 mins in presence of [gamma-33P]ATP by filter binding method relative to control
[5] = biological target: Serine/threonine-protein kinase PAK 6 (Homo sapiens) (UniProt Q9NQU5); experiment: Inhibition of recombinant human N-terminal GST-tagged PAK6 (2 to 681 residues) expressed in Escherichia coli assessed as remaining activity at 1 uM using RRRLSFAEPG as substrate incubated for 30 mins in presence of [gamma-33P]ATP by filter binding method relative to control; procedure, shortened: as §1
[6] = biological target: Serine/threonine-protein kinase pim-1 (Homo sapiens) (UniProt P11309); experiment: Inhibition of recombinant human N-terminal His6-tagged PIM1 (2 to 313 residues) expressed in baculovirus infected Sf21 cells assessed as remaining activity at 1 uM using RSRHSSYPAGT as substrate incubated for 30 mins in presence of [gamma-33P]ATP by filter binding method relative to control
Procedure, shortened: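 Incubations ran robotically for 30 min at room temperature (21 °C) under linear conditions. Results are percent activity remaining versus controls without compound, as the mean of triplicates ± S.D.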

[7] = biological target: Serine/threonine-protein kinase PLK1 (Homo sapiens) (UniProt P53350); experiment: Inhibition of recombinant human N-terminal His6-tagged PLK1 (1 to 603 residues) expressed in baculovirus infected Sf21 cells assessed as remaining activity at 1 uM using ISDELMDATFADQEAKKK as substrate incubated for 30 mins in presence of [gamma-33P]ATP by filter binding method relative to control
Procedure, shortened: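 Radiometric panel assay run robotically at 21 °C for 30 min, linear in time and enzyme. […] Activity is expressed as percentage of the compound-omitted control, averaged from triplicates ± S.D.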

[8] = biological target: Insulin receptor-related protein (Homo sapiens) (UniProt P14616); experiment: Inhibition of recombinant human N-terminal His6-tagged IRR (944 to 1236 residues) expressed in baculovirus infected Sf21 cells assessed as remaining activity at 10 uM using MBP as substrate incubated for 30 mins in presence of [gamma-33P]ATP by filter binding method relative to control
[9] = biological target: MAP kinase-interacting serine/threonine-protein kinase 2 (Homo sapiens) (UniProt Q9HBH9); experiment: Inhibition of recombinant human N-terminal GST/C-terminal His6-tagged MNK2alpha (2 to 465 residues) expressed in Escherichia coli assessed as remaining activity at 10 uM using eIF4E as substrate incubated for 30 mins in presence of [gamma-33P]ATP by filter binding method relative to control
[10] = biological target: Ribosomal protein S6 kinase alpha-3 (Homo sapiens) (UniProt P51812); experiment: Inhibition of recombinant human N-terminal His6-tagged RSK2 (2 to 740 residues) expressed in baculovirus infected Sf21 cells assessed as remaining activity at 10 uM using KKLNRTLSVA as substrate incubated for 30 mins in presence of [gamma-33P]ATP by filter binding method relative to control
Procedure, shortened: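 Assays ran 30 min at 21 °C, robotically and in the linear range. Remaining activity is given relative to incubations lacking compound, as the average of triplicate determinations ± S.D.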

[11] = biological target: Sphingosine kinase 1 (Homo sapiens) (UniProt Q9NYA1); experiment: Inhibition of SPHK1 (unknown origin) assessed as remaining activity at 1 uM using sphingosine as substrate incubated for 30 mins in presence of ATP relative to control
Procedure, shortened: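 SPHK1 assayed with 10 μM sphingosine, 10 μM ATP in 50 mM Tris/HCl pH 7.5, 150 mM NaCl, 5 mM MgCl2, 1 mM EGTA, 1 mM DTT, 30 min at room temperature. ATP remaining read by Kinase-Glo Plus luminescence after 10 min. Activity as % of control, triplicate.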

HEK293 = experiment: Inhibition of PI3K in IGF1-stimulated HEK293 cells assessed as reduction in IGF1-stimulated PtdIns(3,4,5)P3 production at 1 uM pre incubated for 30 mins followed by IGF1-stimulation for 10 mins; assay type: cell-based; conditions: Homo sapiens
MEF = experiment: Inhibition of mTORC2 in serum starved sin1 knockout MEF cells assessed as reduction IGF1-stimulated AKT phosphorylation at Thr308 residue at 100 to 1000 nM incubated for 20 mins by immunoblot analysis; assay type: cell-based; conditions: Mus musculus, dose 100-1000 nM
Procedure, shortened: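 Serum withdrawn 16 h. Inhibitor or vehicle given 30 min before stimulation with 50 ng/ml IGF-1 for 20 min. Lysed in Tris lysis buffer and immunoblotted for Akt Thr308 phosphorylation with ECL detection. Applies to HEK-293 and to wild-type, Rictor, Sin1 or mLST8 knockout MEFs. Three independent experiments.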

mTORC1 (Homo sapiens) = mTORC1 (Homo sapiens) (UniProt P42345+Q8N122+Q9BVC4); conditions: HEK293, dose 30-1000 nM, time 30.0 min
mTORC2 (Homo sapiens) [12] = biological target: T1, mTORC2 (Homo sapiens) (UniProt P42345+Q6R327+Q9BVC4+Q9BPZ7); conditions: HEK293, dose 100-1000 nM, time 12-48 hrs
mTORC2 (Homo sapiens) [13] = biological target: T1, mTORC2 (Homo sapiens); conditions: HEK293, dose 30-1000 nM, time 30.0 min

With `COc1ccc(-c2ccc3c(N4CCOCC4)nc(N4C[C@@H](C)O[C@@H](C)C4)nc3n2)cc1CO` [Ku-0063794] the Activity [1] was 96%, the Activity [2] was 100% and the Activity [3] was 104%. It also gave an Activity [4] of 87%, an Activity [5] of 75% and an Activity [6] of 89%. For the same compound, the Activity [7] was 76%, the Activity [8] was 71% and the Activity [9] was 92%. The Activity [10] was 104%, the Activity [11] was 108% and the inhibition (HEK293) was “inactive”. For the same compound, the inhibition (MEF) was “Active”, the inhibition (mTORC1 (Homo sapiens)) was “Dose-Dependent Effect” and the inhibition (mTORC2 (Homo sapiens) [12]) was “Active”. For the same compound, the inhibition (mTORC2 (Homo sapiens) [13]) was “Active”.

— ChEMBL document CHEMBL5678799 (Biochem J, 2009)
